# Sampled rows, rich in hits. Any-hit rate of the full collection: about 2.4%.
# GASC-1 inh – inhibitors of GASC-1 histone demethylase, primary screen, biochemical, fluorescence, DELFIA europium. hit rate 0.069% among 330,000. inhibition, % at 2.35 µM. Lysine-specific demethylase 4C (Homo sapiens), Q9H3R0. GST-JMJD2C(1-420) H3K9me3 demethylation;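 active = more than half of a compound's replicate wells show inhibition beyond 50%, single wells judged on their own value; inconclusive = some, but no more than half, of replicates pass 50% inhibition; inactive = no replicate passes 50% inhibition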;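 also: signal counts dimethyl H3K9 product captured on neutravidin plate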
# HTRA1 inh – HTRA1 serine protease inhibitors, primary screen, biochemical, fluorescence polarization, HTS | Q92743 | recombinant HTRA1, FP-rhodamine activity-based probe | inhibition, % at 5.96 µM | hit rate 0.5% among 340,000; in the data active = inhibition above about 36%
# Target sequence (Q92743 whole entry, looked up): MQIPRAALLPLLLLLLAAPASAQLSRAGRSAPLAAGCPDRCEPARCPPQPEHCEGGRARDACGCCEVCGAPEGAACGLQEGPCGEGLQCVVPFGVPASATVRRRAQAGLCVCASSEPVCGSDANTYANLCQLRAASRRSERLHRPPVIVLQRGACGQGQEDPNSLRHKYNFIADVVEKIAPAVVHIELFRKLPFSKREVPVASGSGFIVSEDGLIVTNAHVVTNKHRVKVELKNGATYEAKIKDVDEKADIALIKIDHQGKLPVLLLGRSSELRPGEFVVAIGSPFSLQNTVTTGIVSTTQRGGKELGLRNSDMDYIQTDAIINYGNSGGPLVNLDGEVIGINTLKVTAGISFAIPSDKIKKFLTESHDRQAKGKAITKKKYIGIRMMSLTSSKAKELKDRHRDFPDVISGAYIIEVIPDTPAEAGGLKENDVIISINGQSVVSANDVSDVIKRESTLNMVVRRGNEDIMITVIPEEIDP
# SIAE inh – human SIAE inhibitors, primary screen, biochemical, fluorescence polarization, FP-Rh probe, 1536-well HTS | SIAE FP-Rh probe binding | Sialate O-acetylesterase (Homo sapiens), Q9HAT2 | hit rate 0.69% among 370,000 | inhibition, % at 9.66 µM | AID 1053197, 2014;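 active = inhibition above a cutoff: mean of compounds within the control limits plus 3 SD of those, cut at about 17% in these data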
# PRMT1 FP inh – PRMT1 methyltransferase inhibitors, primary screen, biochemical, fluorescence polarization; hit rate 1.3% among 370,000; inhibition, % at 2.79 µM; AID 652257, 2013; recombinant PRMT1, activity-based probe fluorescence polarization;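 active = inhibition above about 21% made by adding two undisclosed values, limit read from the data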
# ABHD4 inh – ABHD4 inhibitors, primary screen, biochemical, fluorescence polarization, mouse. (Lyso)-N-acylphosphatidylethanolamine lipase (Mus musculus), Q8VD66. hit rate 0.54% among 370,000. AID 720543, 2013. purified mABHD4, FP-Rh probe fluorescence polarization. inhibition, % at 8.92 µM;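 active = inhibition exceeding the mean over every tested compound plus 3 SD, cut at about 30% in these data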
#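 system = mouse ABHD4 enzyme, wild type | medium = HEPES pH 7.0, NaCl, Pluronic buffer | also added = FP-Rh probe | incubation = Enzyme–compound pre-incubation 45 min, then probe 60 min, both 25 °C | technique = fluorescence polarization, excitation 525 nm, emission 598 nm, BODIPY TMR filters | controls = S159A mutant high control, sample median low control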
# PRMT1 inh conf – PRMT1 methyltransferase inhibitors, confirmation, biochemical, fluorescence polarization, triplicate; hit rate 42% among 3,300; AID 687036, 2013; recombinant His-PRMT1, activity-based probe fluorescence polarization; shares compounds with PRMT1 FP inh; inhibition, % at 2.79 µM;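 active = mean inhibition across replicates above the hit cutoff derived for the earlier primary screen, cut at about 22% in these data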
# Hits are given with their value; i = inactive; ? = inconclusive; nt = no result given.
SMILES,GASC-1 inh,HTRA1 inh,SIAE inh,PRMT1 FP inh,ABHD4 inh,PRMT1 inh conf
O=C(O)c1ccc(-n2cccc2/C=C2/NC(=O)N(c3cccc(Cl)c3)C2=O)cc1,nt,i,i,28.7,i,i
Cc1nnc(SCC2=C(C(=O)O)N3C(=O)C(NC(=O)c4cc(F)c(F)cc4Cl)C3SC2)s1 (stereo not drawn),i,i,i,34,i,i
O=C(O)/C=C\C(=O)Nc1ccccc1C(=O)N1CCC(O)(c2ccc(Cl)cc2)CC1,nt,i,i,29,i,i
C(=NN=C1c2ccccc2-c2ccccc21)c1ccc2c(c1)OCO2,nt,i,i,i,i,nt
CN(Cc1cn(Cc2ccccc2)nn1)S(=O)(=O)c1ccccc1Br,nt,nt,i,i,i,nt
c1coc(-c2ccc3nncn3c2)c1,nt,nt,i,43.5,i,39.5
O=S(=O)(NCCC(c1ccc(F)cc1)c1ccco1)c1ccccc1 (stereo not drawn),i,i,i,i,i,nt
Cc1ccc(NC(=O)c2cc(N3C(=O)CCC3=O)ccc2N2CCOCC2)cc1,i,i,i,i,i,nt
CC1=CC(=O)c2ccccc2C1=O,i,i,i,i,i,nt
O=C1/C(=C\c2ccc(-c3ccccc3Cl)o2)SC(=S)N1CC1CCCO1 (stereo not drawn),i,i,i,i,i,nt
FC(F)(F)c1ccccc1Cc1c(-c2ccccc2)nc2ccc(Cl)cn12,nt,nt,i,i,i,nt
C[C@H]1C=C(C(=O)NCc2nc3ccccc3[nH]2)O[C@@H](OCCCCO)C1,i,i,i,41,i,i
COc1ccc(-n2c(SC/C=C/c3ccccc3)nnc2-c2cccs2)cc1,nt,nt,i,i,i,nt
Cc1nc2c([nH]1)C1(CCN(Cc3ccccc3)CC1)C(C#N)=C(N)O2,i,i,i,42.1,i,i
CC(C)N1CCCCC(NC(=O)c2ccc(F)c(F)c2)C1=O (stereo not drawn),nt,nt,i,i,i,nt
O=C1CC(Sc2nnc(-c3ccccc3O)o2)C(=O)N1c1ccccc1 (stereo not drawn),i,i,i,66,i,65
O=C(CNC(=O)c1ccco1)OCC(=O)c1ccc([N+](=O)[O-])cc1,i,i,i,47.0,i,41.9
Fc1cc(F)c(C2SCCN2C(=S)Nc2cccc(C(F)(F)F)c2)c(F)c1 (stereo not drawn),i,i,i,78,i,i
CC(C)(C)NC(=O)C(c1ccc(C#N)cc1)n1c(=O)c(-c2ccco2)nc2ccccc21 (stereo not drawn),nt,nt,i,30.6,i,35.8
COCC(C)n1c(C)cc(C(=O)CSc2ccc(NC(C)=O)cc2)c1C (stereo not drawn),i,i,i,38.8,i,i
CC(=O)OCC1=C(C(=O)O)N2C(=O)C(NC(=O)c3ccc(COc4ccc(Cl)cc4)o3)C2SC1 (stereo not drawn),i,i,i,35.7,i,i
Cc1ccc(NC(=O)[C@@H]2CCCN2S(=O)(=O)c2cccc3cccnc23)c(C)c1,nt,nt,i,i,i,nt
CCn1nc(C)cc1-c1nnc(SCC(=O)Nc2ccccc2)n1CCCOC,i,i,i,i,i,nt
CCN(C(=O)CSc1nnc(-c2cccnc2)n1Cc1ccco1)c1ccccc1,nt,nt,i,i,i,nt
CN1C(=O)CC(C(=O)O)SC1=Nc1ccc(F)cc1 (stereo not drawn),i,i,i,i,i,nt
SMILES,GASC-1 inh,HTRA1 inh,SIAE inh,PRMT1 FP inh,ABHD4 inh,PRMT1 inh conf
CCC1Oc2ccccc2N(CC(=O)N2CCOCC2)C1=O (stereo not drawn),i,i,i,i,i,nt
CCCCCOc1ccc(C(=O)CCN2CCOCC2)cc1,?,i,i,26.3,i,i
COc1ccccc1C(=O)N/C(=C/c1ccco1)C(=O)Nc1cccc(C(=O)O)c1,i,i,i,28,i,i
Cc1c(Cc2ccccc2)sc(NC(=O)Cc2ccccc2)c1C(N)=O,i,i,i,29,i,i
COc1ccc(CN2C(=O)c3cccnc3C2=O)cc1S(=O)(=O)NCc1ccc(C)o1,i,i,i,41.2,i,i
CCOc1ccc(/C=C2\CCC(C3CCCC3)C2=O)cc1 (stereo not drawn),i,i,i,i,i,nt
CCn1nc(C)cc1-c1nnc(Sc2ncc([N+](=O)[O-])s2)n1C,i,i,i,55,i,63
Cc1ccc(-c2ccc(CCC(=O)O)o2)cc1,i,i,i,39.9,i,40.0
Cc1ccc(NC(=S)NC(=O)/C=C/c2ccco2)c(O)c1,i,i,i,28,i,i
Cc1cc(C)cc(N2C(=O)CC(Sc3ccccc3C(=O)O)C2=O)c1 (stereo not drawn),i,i,i,48.5,i,i
CC(C)c1ccc(/C=N/n2c(COc3ccccc3)n[nH]c2=S)cc1,i,i,i,31,i,i
Nc1ccccc1SC1CC(=O)N(c2ccc3c(c2)OCO3)C1=O (stereo not drawn),i,nt,i,i,i,nt
O=c1[nH]c2ccc(Cl)cc2c(-c2ccccc2)c1SC(=S)N1CCCCC1,i,i,i,44,i,24
COc1cccc(NC(=O)Nc2nc3ncccn3c2-c2ccc(F)c(F)c2)c1,nt,nt,i,i,i,nt
NC1=NC(=O)CC(C(=O)NCCc2ccccc2)S1 (stereo not drawn),i,i,i,29.7,i,i
CCCOc1ccc(N2C(=O)CC(NCCc3ccc(S(N)(=O)=O)cc3)C2=O)cc1 (stereo not drawn),i,i,i,50.9,i,i
CCCCOc1ccc(S(=O)(=O)NC(=O)C2(C)CCN2C(=O)CCc2ccccc2)cc1 (stereo not drawn),nt,nt,i,i,i,nt
NC(=O)C1CCN(C2CC(=O)N(Cc3cccs3)C2=O)CC1 (stereo not drawn),i,i,i,73.6,i,i
CC(=O)Nc1ccc(SCC(=O)c2cc(C)n(-c3ccccc3F)c2C)cc1,i,i,i,28,i,30
O=C(O)Cn1c(O)c(C2=c3ccccc3=NC2=O)sc1=O,i,i,i,27,i,i
CC(C)C1Cc2c(C#N)c(N)sc(=S)c2CO1 (stereo not drawn),i,i,i,48.3,i,i
CC(C)CNC(=O)OCc1cn(Cc2ccccc2Cl)nn1,nt,nt,i,i,i,nt
COc1cccc(/C=C2\SC(=S)N(NC(=O)c3ccncc3)C2=O)c1,i,i,i,37,i,i

# Source: PubChem BioAssay (several laboratories)
